Experimental findings from ChEMBL document CHEMBL4619746, “Discovery and biological evaluation of proteolysis targeting chimeras (PROTACs) as an EGFR degraders based on osimertinib and lenalidomide” (Bioorg Med Chem Lett, 2020) are described below.

Assay [1] concerns Protein cereblon/Epidermal growth factor receptor (Homo sapiens), P00533+Q96SW2 [UNDEFINED MUTATION]. Description: Protac activity at CRBN/EGFR exon 19 deletion mutant in human PC9 cells assessed as increase in degradation of EGFR at 10 uM incubated for 24 hrs by Western blot analysis. Format: cell-based. The conditions noted are these: PC-9. The procedure, abridged: (§1)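 PC9 (EGFR Del19) and H1975 (EGFR L858R/T790M) cells exposed to 10 μM compound for 24 h. Cell lysates analysed for EGFR protein by western blot.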
Background: A western blot detects proteins with antibodies after separation by electrophoresis.

For assay [2], the system named is NCI-H1975. Description: Antiproliferative activity against human NCI-H1975 cells harboring EGFR L858R/T790M double mutant by MTT assay. Format: functional, cell-based. A digest of the protocol: (§2)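 MTT proliferation read-out in human NSCLC lines: PC9 (EGFR Del19), HCC827 (EGFR Del E746-A750) and H1975 (EGFR L858R/T790M). IC50 values are in μM and reported as mean ± SD from n = 3.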

The subject of assay [3] is PC-9. Description: Antiproliferative activity against human PC9 cells harboring EGFRDel19 mutant by MTT assay. Format: functional, cell-based. The procedure, abridged:
as §2
Background: Formazan colour is commonly taken as a measure of viable cells.

Assay [4] has as its system Protein cereblon/Epidermal growth factor receptor (Homo sapiens), P00533+Q96SW2 [L858R,T790M]. The assay can be described thus: Protac activity at CRBN/EGFR L858R/T790M mutant in human H1975 cells assessed as induction of degradation of EGFR at 10 uM incubated for 24 hrs by Western blot analysis. Format: cell-based. The procedure, abridged: as §1
Assay [5] concerns HCC827. The assay can be described thus: Antiproliferative activity against human HCC827 cells harboring EGFRDel19 mutant by MTT assay. Format: functional, cell-based. A digest of the protocol: as §2
Assay [6] concerns Protein cereblon/Epidermal growth factor receptor (Homo sapiens), P00533+Q96SW2 [UNDEFINED MUTATION]. The assay can be described thus: Protac activity at CRBN/EGFR exon 19 deletion mutant in human PC9 cells assessed as induction of degradation of EGFR at 0.3 uM pretreated with proteasome inhibitor, MG-132 for 2 hrs followed by incubation with compound for 6 hrs by Western blot analysis. Format: cell-based. The conditions noted are these: PC-9. A digest of the protocol:
(§3)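 PC9 cells pretreated for 2 h with proteasome inhibitor MG-132 (10 μM) or lenalidomide (10 μM), then given 0.3 μM PROTAC for 6 h. EGFR levels read by western blot.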

The test system is the same in assay [7]. The assay can be described thus: Protac activity at CRBN/EGFR exon 19 deletion mutant in human PC9 cells assessed as induction of degradation of EGFR by measuring fold change in EGFR protein expression at 1 uM incubated for 6 hrs by Western blot analysis relative to control (reference value: 1). In kind it is cell-based. The following applies: PC-9. A digest of the protocol: (§4)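 PC9 cells (EGFR Del19) exposed for 6 h to six concentrations from 0.1 μM to 10 μM. EGFR protein measured by western blot relative to untreated control. DC50 and Dmax derived from the concentration-response.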

Assay [8] has the same test system. Description: Protac activity at CRBN/EGFR exon 19 deletion mutant in human PC9 cells assessed as induction of degradation of EGFR assessed as fold change in EGFR protein expression at 0.3 uM incubated for 1 hr by Western blot analysis relative to control (reference value: 1). Format: cell-based. The conditions noted are these: PC-9. A digest of the protocol: (§5)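 Time course in PC9 cells at a fixed 0.3 μM. Cells harvested at the indicated time points and EGFR protein quantified by western blot relative to control.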

The test system is the same in assay [9]. Description: Protac activity at CRBN/EGFR exon 19 deletion mutant in human PC9 cells assessed as induction of degradation of EGFR assessed as fold change in EGFR protein expression at 0.3 uM incubated for 12 hrs by Western blot analysis relative to control (reference value: 1). In kind it is cell-based. The conditions noted are these: PC-9. A digest of the protocol: as §5

The target of assay [10] is Protein cereblon/Epidermal growth factor receptor (Homo sapiens, UniProt P00533+Q96SW2). The assay can be described thus: (§6) Protac activity at CRBN/EGFR exon 19 deletion mutant in human PC9 cells assessed as induction of degradation of EGFR incubated for 6 hrs by Western blot analysis. In kind it is cell-based. The conditions noted are these: pc-9. The procedure, abridged:
as §4

Assay [11] deals with Protein cereblon/Epidermal growth factor receptor (Homo sapiens), P00533+Q96SW2 [UNDEFINED MUTATION]. The description is as §6. The conditions noted are these: PC-9. Format: cell-based. The procedure, abridged: as §4
Assay [12] has the same test system. The assay can be described thus: Protac activity at CRBN/EGFR exon 19 deletion mutant in human PC9 cells assessed as induction of degradation of EGFR by measuring fold change in EGFR protein expression at 0.3 uM incubated for 6 hrs by Western blot analysis relative to control (reference value: 1). Format: cell-based. The following applies: PC-9. The procedure, abridged:
as §4

Assay [13] shares this test system. Description: Protac activity at CRBN/EGFR exon 19 deletion mutant in human PC9 cells assessed as induction of degradation of EGFR assessed as fold change in EGFR protein expression at 0.3 uM incubated for 3 hrs by Western blot analysis relative to control (reference value: 1). In kind it is cell-based. The following applies: PC-9. A digest of the protocol: as §5

For assay [14] the test system is unchanged. Description: Protac activity at CRBN/EGFR exon 19 deletion mutant in human PC9 cells assessed as induction of degradation of EGFR assessed as fold change in EGFR protein expression at 0.3 uM incubated for 24 hrs by Western blot analysis relative to control (reference value: 1). Format: cell-based. The conditions noted are these: PC-9. The procedure, abridged: as §5

Assay [15] relates to PC-9. Description: Induction of cell cycle arrest in human PC9 cells harboring EGFRDel19 mutant assessed as accumulation in G0/G1 phase at 0.5 uM incubated for 24 hrs by confocal microscopy. Format: functional, cell-based. The procedure, abridged:
(§7)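 PC9 cells were exposed to 0.5 μM test agent for 24 h. Cell cycle distribution and apoptosis were then read on an ImageXpress Micro Confocal/Widefield high-content imaging system.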

Assay [16] concerns Protein cereblon/Epidermal growth factor receptor (Homo sapiens), P00533+Q96SW2 [UNDEFINED MUTATION]. Description: Protac activity at CRBN/EGFR exon 19 deletion mutant in human PC9 cells assessed as induction of degradation of EGFR at 0.3 uM incubated for 6 hrs by Western blot analysis relative to control. The following applies: PC-9. Format: cell-based. The procedure, abridged:
as §5

For assay [17] the test system is unchanged. Description: Protac activity at CRBN/EGFR exon 19 deletion mutant in human PC9 cells assessed as induction of degradation of EGFR by measuring fold change in EGFR protein expression at 3 uM incubated for 6 hrs by Western blot analysis relative to control (reference value: 1). In kind it is cell-based. The following applies: PC-9. A digest of the protocol:
as §4

Assay [18] shares this test system. Description: Protac activity at CRBN/EGFR exon 19 deletion mutant in human PC9 cells assessed as induction of degradation of EGFR assessed as fold change in EGFR protein expression at 0.3 uM incubated for 48 hrs by Western blot analysis relative to control (reference value: 1). The conditions noted are these: PC-9. Format: cell-based. A digest of the protocol: as §5

Assay [19] has the same test system. Description: Protac activity at CRBN/EGFR exon 19 deletion mutant in human PC9 cells assessed as induction of degradation of EGFR at 0.3 uM incubated for 24 hrs by DAPI-staining based immunofluorescence microscopy. Format: cell-based. The conditions noted are these: PC-9.
Assay [20] shares this test system. Description: Protac activity at CRBN/EGFR exon 19 deletion mutant in human PC9 cells assessed as induction of degradation of EGFR by measuring fold change in EGFR protein expression at 10 uM incubated for 6 hrs by Western blot analysis relative to control (reference value: 1). In kind it is cell-based. The following applies: PC-9. The procedure, abridged:
as §4

For assay [21], the system named is PC-9. The assay can be described thus: Induction of apoptosis in human PC9 cells harboring EGFRDel19 mutant at 0.5 uM incubated for 24 hrs by confocal microscopy relative to control. Format: functional. The procedure, abridged:
as §7

Assay [22] relates to Protein cereblon/Epidermal growth factor receptor (Homo sapiens), P00533+Q96SW2 [UNDEFINED MUTATION]. Description: Protac activity at CRBN/EGFR exon 19 deletion mutant in human PC9 cells assessed as induction of degradation of EGFR by measuring fold change in EGFR protein expression at 0.1 uM incubated for 6 hrs by Western blot analysis relative to control (reference value: 1). Format: cell-based. The conditions noted are these: PC-9. A digest of the protocol:
as §4

Assay [23] shares this test system. Description: Protac activity at CRBN/EGFR exon 19 deletion mutant in human PC9 cells assessed as induction of degradation of EGFR at 0.3 uM pretreated with proteasome inhibitor, lenalidomide for 2 hrs followed by incubation with compound for 6 hrs by Western blot analysis. Format: cell-based. The following applies: PC-9. The procedure, abridged: as §3

The source made the active and inactive calls. The calls are words filed in the database; no cut-off is given here.

Turning to `C=CC(=O)Nc1cc(Nc2nccc(-c3cn(C)c4ccccc34)n2)c(OC)cc1N(C)CCN(C)CCOCCOCC(=O)Nc1cccc2c1CN(C1CCC(=O)NC1=O)C2=O` (stereo not drawn), the outcome in assay [1] and in [4] was Active. Moreover, the IC50 was determined as 1390 nM in [2], 1420 nM in [3] and 1870 nM in assay [5].

As for `C=CC(=O)Nc1cc(Nc2nccc(-c3cn(C)c4ccccc34)n2)c(OC)cc1N(C)CCN(C)CCOCCOCCOCC(=O)Nc1cccc2c1CN(C1CCC(=O)NC1=O)C2=O` (stereo not drawn), the outcome in assay [1] and in [4] was Active. The IC50 in assay [2] is 1700 nM; in assay [3] it was 1120 nM; in assay [5], 1610 nM.

`C=CC(=O)Nc1cc(Nc2nccc(-c3cn(C)c4ccccc34)n2)c(OC)cc1N(C)CCN(C)CCOCCOCCOCCOCC(=O)Nc1cccc2c1CN(C1CCC(=O)NC1=O)C2=O` (stereo not drawn): the outcome in [1], in assay [4], in assay [15] and in [19] was Active. Also, the result in [6] and in assay [23] was inactive. Further, the fold change (FC) in [7] is 0.82; in [8], 0.96; in [9], 1.39; in [12], 0.32 to 0.44; in assay [13] it was 1.01; in assay [14] it was 0.52. In addition, the fold change (FC) in assay [17] amounted to 0.49; in [18] it was 0.57; in [20], 0.39; in [22], 0.61. Moreover, the IC50 in assay [2] came to 657 nM; in assay [3], 413 nM; in assay [5], 1340 nM. Moreover, the DC50 in assay [10] turned out to be 161 nM. The Activity result is “Dose-dependent effect” in assay [11] and 38.6% in assay [21]. For the same molecule, the Emax in assay [16] lay in the range of 56 to 68%.

In general, IC50 refers to the concentration that inhibits the measured activity by half. The term DC50 denotes the midpoint of the concentration-degradation curve.
